Source: ChEMBL document CHEMBL4819034, “Tricyclic-Carbocyclic RORγt Inverse Agonists-Discovery of BMS-986313” (J Med Chem, 2021)
Values belong to the compound of their own block, whether it stands above or below them.

Columns and labels:
[1] = Metabolic stability in human liver microsomes assessed as parent compound remaining; assay type: ADME, Microsome
Outline: (§1)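 Test compound at 0.5 μM initial concentration incubated with human, mouse or rat liver microsomes (protein 1 mg/mL). Metabolic stability reported as percent of parent compound remaining after incubation.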

[2] = Metabolic stability in mouse liver microsomes assessed as parent compound remaining; assay type: ADME, Microsome; outline: as §1
[3] = Metabolic stability in rat liver microsomes assessed as parent compound remaining; assay type: ADME, Microsome; outline: as §1
[4] = molecular target: T1, Nuclear receptor ROR-gamma (Homo sapiens, UniProt P51449); assay: Inverse agonist activity at recombinant full-length human Gal4-fused RORgammat expressed in human Jurkat cells incubated for 18 hrs by steady-glo luciferase reporter gene assay; assay type: cell-based
T1 sequence (P51449 whole entry): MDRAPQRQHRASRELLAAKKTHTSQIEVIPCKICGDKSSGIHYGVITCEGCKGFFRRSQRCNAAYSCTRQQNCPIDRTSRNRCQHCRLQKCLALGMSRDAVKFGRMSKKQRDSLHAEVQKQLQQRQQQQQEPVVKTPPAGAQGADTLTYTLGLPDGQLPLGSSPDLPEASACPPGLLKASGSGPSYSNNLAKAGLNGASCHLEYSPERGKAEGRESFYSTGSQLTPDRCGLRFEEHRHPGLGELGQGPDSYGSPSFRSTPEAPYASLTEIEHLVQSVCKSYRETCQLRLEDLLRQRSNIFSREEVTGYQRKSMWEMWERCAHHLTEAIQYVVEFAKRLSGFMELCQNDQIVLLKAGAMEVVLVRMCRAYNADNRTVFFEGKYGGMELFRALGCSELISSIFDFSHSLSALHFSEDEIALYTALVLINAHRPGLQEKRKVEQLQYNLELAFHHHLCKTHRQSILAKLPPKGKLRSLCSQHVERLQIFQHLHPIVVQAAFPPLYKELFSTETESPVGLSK

[5] = molecular target: T1, Nuclear receptor ROR-gamma; assay: Inverse agonist activity at RORgammat in CD3 and CD28-stimulated human whole blood assessed as suppression of IL17 preincubated for 1 hr followed by CD3 and CD28 stimulation measured after 20 hrs by AlphaLISA method; assay type: tissue-based
[6] = Half life in dog liver microsomes; assay type: ADME, Canis lupus familiaris, Microsome
Outline: (§2)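 Liver microsome half-life (min) measured in human, mouse, rat, dog and cyno liver microsomes.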

[7] = Half life in rat liver microsomes; assay type: ADME, Microsome; outline: as §2
[8] = Half life in human liver microsomes; assay type: ADME, Microsome; outline: as §2
[9] = Half life in mouse liver microsomes; assay type: ADME, Microsome; outline: as §2
[10] = Permeability across apical to basolateral membrane in human Caco-2 cells; assay type: ADME, cell-based; settings: read-out: permeability
Outline: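 Caco-2 monolayer permeability, apical-to-basolateral direction (Pc, nm/s). An efflux ratio is also reported.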

[11] = Half life in cynomolgus monkey liver microsomes; assay type: ADME, Macaca fascicularis, Microsome; outline: as §2

SMILES: CS(=O)(=O)N[C@@H]1CC[C@@]2(S(=O)(=O)c3ccc(F)cc3)c3ccc(C(F)(C(F)(F)F)C(F)(F)F)cc3CC[C@@H]12
EC50 [4]: 0.0073 µM
EC50 [5]: 0.157 µM

SMILES: CC(C)(C(=O)N[C@@H]1CC[C@@]2(S(=O)(=O)c3ccc(F)cc3)c3ccc(C(F)(C(F)(F)F)C(F)(F)F)cc3CC[C@@H]12)N1CCNCC1
Stabilty [1]: 74%
EC50 [4]: 0.063 µM
Stabilty [2]: 78%
Stabilty [3]: 97%

SMILES: O=C(NCCO)N[C@@H]1CC[C@@]2(S(=O)(=O)c3ccc(F)cc3)c3ccc(C(F)(C(F)(F)F)C(F)(F)F)cc3CC[C@@H]12
Stabilty [1]: 97%
Stabilty [2]: 93%
Stabilty [3]: 41%

SMILES: CNC(=O)N[C@@H]1CC[C@@]2(S(=O)(=O)c3ccc(F)cc3)c3ccc(C(F)(C(F)(F)F)C(F)(F)F)cc3CC[C@@H]12
Stabilty [1]: 40%
Stabilty [2]: 32%
Stabilty [3]: 10%

SMILES: CC(C)(O)CNC(=O)N[C@@H]1CC[C@@]2(S(=O)(=O)c3ccc(F)cc3)c3ccc(C(F)(C(F)(F)F)C(F)(F)F)cc3CC[C@@H]12
Stabilty [1]: 54%
Stabilty [3]: 42%

SMILES: CC(C)(N)CC(=O)N[C@@H]1CC[C@@]2(S(=O)(=O)c3ccc(F)cc3)c3ccc(C(F)(C(F)(F)F)C(F)(F)F)cc3CC[C@@H]12
Stabilty [1]: 98%
Stabilty [2]: 85%
Stabilty [3]: 89%

SMILES: O=C(N[C@@H]1CC[C@@]2(S(=O)(=O)c3ccc(F)cc3)c3ccc(C(F)(C(F)(F)F)C(F)(F)F)cc3CC[C@@H]12)C1(O)CCCCC1
Stabilty [1]: 50%
Stabilty [2]: 56%
Stabilty [3]: 22%

SMILES: CC(=O)NCC(=O)N[C@@H]1CC[C@@]2(S(=O)(=O)c3ccc(F)cc3)c3ccc(C(F)(C(F)(F)F)C(F)(F)F)cc3CC[C@@H]12
Stabilty [1]: 100%
Stabilty [2]: 93%
Stabilty [3]: 10%

SMILES: CC(C)(N)C(=O)N[C@@H]1CC[C@@]2(S(=O)(=O)c3ccc(F)cc3)c3ccc(C(F)(C(F)(F)F)C(F)(F)F)cc3CC[C@@H]12
Stabilty [1]: 80%
EC50 [4]: 0.03 µM
Stabilty [2]: 100%
EC50 [5]: 0.164 µM
Stabilty [3]: 100%

SMILES: C[C@@H](O)C(=O)N[C@@H]1CC[C@@]2(S(=O)(=O)c3ccc(F)cc3)c3ccc(C(F)(C(F)(F)F)C(F)(F)F)cc3CC[C@@H]12
Stabilty [1]: 71%
Stabilty [2]: 70%
Stabilty [3]: 14%

SMILES: CC(C)(O)CC(=O)N[C@@H]1CC[C@@]2(S(=O)(=O)c3ccc(F)cc3)c3ccc(C(F)(C(F)(F)F)C(F)(F)F)cc3CC[C@@H]12
Stabilty [1]: 97%
Stabilty [2]: 86%
Stabilty [3]: 90%

SMILES: O=C(CO)N[C@@H]1CC[C@@]2(S(=O)(=O)c3ccc(F)cc3)c3ccc(C(F)(C(F)(F)F)C(F)(F)F)cc3CC[C@@H]12
Stabilty [1]: 82%
Stabilty [2]: 65%
Stabilty [3]: 34%

SMILES: [2H]C([2H])([2H])N1C(=O)C(O)CC1C(=O)N[C@@H]1CC[C@@]2(S(=O)(=O)c3ccc(F)cc3)c3ccc(C(F)(C(F)(F)F)C(F)(F)F)cc3CC[C@@H]12 (single isomer, unassigned)
Stabilty [1]: 99%
EC50 [4]: 0.0123 µM
Stabilty [2]: 100%
EC50 [5]: 0.134 µM
Stabilty [3]: 100%

Results, then the compound that gave them:

Stabilty [1]: 100%
Stabilty [2]: 75%
Stabilty [3]: 66%
SMILES: O=C(N[C@@H]1CC[C@@]2(S(=O)(=O)c3ccc(F)cc3)c3ccc(C(F)(C(F)(F)F)C(F)(F)F)cc3CC[C@@H]12)C1(O)CCOCC1

Stabilty [1]: 0.3%
Stabilty [2]: 0.3%
Stabilty [3]: 0.4%
SMILES: CC(C)(C(=O)N[C@@H]1CC[C@@]2(S(=O)(=O)c3ccc(F)cc3)c3ccc(C(F)(C(F)(F)F)C(F)(F)F)cc3CC[C@@H]12)N1CCOCC1

half-life [6]: 27 min
half-life [7]: 18 min
SMILES: CC(C)(O)CNC(=O)[C@@H]1CC[C@@]2(S(=O)(=O)c3ccc(F)cc3)c3ccc(C(F)(C(F)(F)F)C(F)(F)F)cc3CC[C@@H]12

Stabilty [2]: 90%
Stabilty [3]: 100%
SMILES: CC(=O)N[C@@H]1CC[C@@]2(S(=O)(=O)c3ccc(F)cc3)c3ccc(C(F)(C(F)(F)F)C(F)(F)F)cc3CC[C@@H]12

Stabilty [1]: 100%
Stabilty [2]: 88%
Stabilty [3]: 83%
SMILES: O=C(N[C@@H]1CC[C@@]2(S(=O)(=O)c3ccc(F)cc3)c3ccc(C(F)(C(F)(F)F)C(F)(F)F)cc3CC[C@@H]12)C1(O)CCNCC1

half-life [8]: 46 min
half-life [9]: 38 min
Stabilty [1]: 100%
half-life [6]: 120 min
Papp A→B [10]: 92 nm/s
Stabilty [2]: 86%
half-life [7]: 56 min
Stabilty [3]: 100%
half-life [11]: 24 min
SMILES: [2H]C([2H])([2H])N1C(=O)C(F)CC1C(=O)N[C@@H]1CC[C@@]2(S(=O)(=O)c3ccc(F)cc3)c3ccc(C(F)(C(F)(F)F)C(F)(F)F)cc3CC[C@@H]12 (single isomer, unassigned)

Stabilty [1]: 61%
Stabilty [2]: 67%
Stabilty [3]: 100%
SMILES: CC(=O)N1CCC(C(=O)N[C@@H]2CC[C@@]3(S(=O)(=O)c4ccc(F)cc4)c4ccc(C(F)(C(F)(F)F)C(F)(F)F)cc4CC[C@@H]23)CC1

EC50 [4]: 0.045 µM
EC50 [5]: 2.73 µM
SMILES: CN(C(=O)C(C)(C)O)[C@@H]1CC[C@@]2(S(=O)(=O)c3ccc(F)cc3)c3ccc(C(F)(C(F)(F)F)C(F)(F)F)cc3CC[C@@H]12
